Results published in ChEMBL document CHEMBL1156222, “Tetrahydropyridine derivatives with inhibitory activity on the production of proinflammatory cytokines: part 2” (Bioorg Med Chem Lett, 2010).

Tested on: Mus musculus
Experiment: Antiinflammatory activity in mouse assessed as inhibition of LPS-induced TNFalpha production at 20 mg/kg, po administered 30 mins before LPS challenge measured after 1 hr by ELISA
Type: functional
Details: not given
Summary of the method: (§1)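 LPS-induced TNFα production was measured in mice, with N = 5. Activity is reported either as ID50 or as % inhibition at a single 20 mg/kg dose.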

**Q.** With `CCCCCCCCN1CC=C(c2c[nH]c(-c3ccc(F)cc3)c2-c2ccncc2)CC1` as the compound, how does the inhibition in vivo at 20 mg/kg read?
**A.** The inhibition in vivo at 20 mg/kg was 45%.

Tested on: Mus musculus
Experiment: Antiinflammatory activity in po dosed mouse assessed as inhibition of LPS-induced TNFalpha production administered 30 mins before LPS challenge measured after 1 hr by ELISA
Type: functional
Details: read-out: ID50 (the source's name)
Summary of the method: as §1

**Q.** With `CC1CC(c2c[nH]c(-c3ccc(F)cc3)c2-c2ccncc2)=CCN1C` (configuration not stated) as the compound, how does the ED50 read?
**A.** The ED50 was 2.73 mg/kg.

**Q.** For `CC1C=C(c2c[nH]c(-c3ccc(F)cc3)c2-c2ccncc2)CCN1` (configuration not stated), which ED50 is on record?
**A.** Its ED50 is 2.29 mg/kg.

**Q.** Which ED50 does the source give for `CCN1CCC(c2c[nH]c(-c3ccc(F)cc3)c2-c2ccncc2)=CC1C` (configuration not stated) here?
**A.** Its ED50 is 5.28 mg/kg.

**Q.** With `CN1C(C)(C)C=C(c2c[nH]c(-c3ccc(F)cc3)c2-c2ccncc2)CC1(C)C` as the compound, how does the ED50 read?
**A.** The ED50 was 7.27 mg/kg.

**Q.** Which ED50 does the source give for `CCCN1CCC(c2c[nH]c(-c3ccc(F)cc3)c2-c2ccncc2)=CC1C` (configuration not stated) here?
**A.** The ED50 was 2.79 mg/kg.

**Q.** With `CC(C)N1CC=C(c2c[nH]c(-c3ccc(F)cc3)c2-c2ccncc2)CC1` as the compound, how does the ED50 read?
**A.** Its ED50 is 6.18 mg/kg.

**Q.** Which ED50 does the source give for `CCCN1CC=C(c2c[nH]c(-c3ccc(F)cc3)c2-c2ccncc2)CC1` here?
**A.** The ED50 was 6.75 mg/kg.

**Q.** `CN1CC=C(c2c[nH]c(-c3ccc(F)cc3)c2-c2ccncc2)CC1` was tested. Which ED50 did it give?
**A.** The ED50 was 2.89 mg/kg.

**Q.** How did the ED50 turn out when `CCN1CC=C(c2c[nH]c(-c3ccc(F)cc3)c2-c2ccncc2)CC1` was run?
**A.** The ED50 was 6.67 mg/kg.

**Q.** For `CC1C=C(c2c[nH]c(-c3ccc(F)cc3)c2-c2ccncc2)CCN1C` (configuration not stated), which ED50 is on record?
**A.** Its ED50 is 1.42 mg/kg.

Organism: Mus musculus
Experiment: Selectivity ratio of compound ID50 to 4-(2-(4-fluorophenyl)-4-(1,2,3,6-tetrahydropyridin-4-yl)-1H-pyrrol-3-yl)pyridine ID50 for antiinflammatory activity in mouse
Type: functional
Details: not given

**Q.** `CN1CC=C(c2c[nH]c(-c3ccc(F)cc3)c2-c2ccncc2)CC1` was tested. Which Ratio did it give?
**A.** The Ratio was over 2.

Tested on: Blood
Experiment: Antiinflammatory activity in human whole blood assessed as inhibition of LPS-induced TNFalpha production after 6 hrs
Type: functional, tissue-based
Details: not given
Summary of the method: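 Human whole blood was stimulated with LPS, and TNFα production was measured. % inhibition was plotted against log test concentration, and IC50 came from a least-squares linear regression. 95% confidence intervals were calculated by Fieller's theorem. Values are mean and S.D. of three to four determinations.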

**Q.** For `CC(C)(C)N1CC=C(c2c[nH]c(-c3ccc(F)cc3)c2-c2ccncc2)CC1`, which IC50 is on record?
**A.** Its IC50 is over 10000 nM.

**Q.** For `CC1CC(c2c[nH]c(-c3ccc(F)cc3)c2-c2ccncc2)=CCN1C` (configuration not stated), which IC50 is on record?
**A.** The IC50 was 1280 nM.

**Q.** With `CC1C=C(c2c[nH]c(-c3ccc(F)cc3)c2-c2ccncc2)CCN1` (configuration not stated) as the compound, how does the IC50 read?
**A.** Its IC50 is 710 nM.

**Q.** For `CCN1CCC(c2c[nH]c(-c3ccc(F)cc3)c2-c2ccncc2)=CC1C` (configuration not stated), which IC50 is on record?
**A.** The IC50 was 1610 nM.

**Q.** How did the IC50 turn out when `CN1C(C)(C)C=C(c2c[nH]c(-c3ccc(F)cc3)c2-c2ccncc2)CC1(C)C` was run?
**A.** Its IC50 is 8440 nM.

**Q.** `CCCN1CCC(c2c[nH]c(-c3ccc(F)cc3)c2-c2ccncc2)=CC1C` (configuration not stated) was tested. Which IC50 did it give?
**A.** The IC50 was 440 nM.

**Q.** With `CC(C)N1CC=C(c2c[nH]c(-c3ccc(F)cc3)c2-c2ccncc2)CC1` as the compound, how does the IC50 read?
**A.** The IC50 was 980 nM.

**Q.** How did the IC50 turn out when `CCCN1CC=C(c2c[nH]c(-c3ccc(F)cc3)c2-c2ccncc2)CC1` was run?
**A.** The IC50 was 520 nM.

**Q.** `CN1CC=C(c2c[nH]c(-c3ccc(F)cc3)c2-c2ccncc2)CC1` was tested. Which IC50 did it give?
**A.** Its IC50 is 3960 nM.

**Q.** With `CCN1CC=C(c2c[nH]c(-c3ccc(F)cc3)c2-c2ccncc2)CC1` as the compound, how does the IC50 read?
**A.** Its IC50 is 1210 nM.

**Q.** For `CC1C=C(c2c[nH]c(-c3ccc(F)cc3)c2-c2ccncc2)CCN1C` (configuration not stated), which IC50 is on record?
**A.** The IC50 was 630 nM.

**Q.** How did the IC50 turn out when `CCCCCCCCN1CC=C(c2c[nH]c(-c3ccc(F)cc3)c2-c2ccncc2)CC1` was run?
**A.** Its IC50 is 1380 nM.

**Q.** With `Fc1ccc(-c2[nH]cc(C3=CCN(Cc4ccccc4)CC3)c2-c2ccncc2)cc1` as the compound, how does the IC50 read?
**A.** Its IC50 is over 30000 nM.

Tested on: Blood
Experiment: Antiinflammatory activity in human whole blood assessed as inhibition of LPS-induced TNFalpha production at 10 uM after 6 hrs
Type: functional
Details: not given
Summary of the method: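 Human whole blood was stimulated with LPS, and inhibition of TNFα production was measured at a single test concentration of 10 μM. Values are mean and S.D. of three to four determinations.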

**Q.** `C=CCC1C=C(c2c[nH]c(-c3ccc(F)cc3)c2-c2ccncc2)CCN1C` (configuration not stated) was tested. Which inhibition at 10 µM did it give?
**A.** The inhibition at 10 µM was 48.7%.

**Q.** `CN1CCC(c2c[nH]c(-c3ccc(F)cc3)c2-c2ccncc2)=CC1Cc1ccccc1` (configuration not stated) was tested. Which inhibition at 10 µM did it give?
**A.** The inhibition at 10 µM was 30.8%.
